Here are results for six compounds from ChEMBL document CHEMBL1149023, “Quinone-methide triterpenes and salaspermic acid from Kokoona ochracea” (1994).

One assay concerns MEL-2 (Homo sapiens). As to the kind of experiment: Cytotoxicity against human MEL-2 cells after 72 hrs by sulforhodamine B assay. To be noted: MEL-2, 72 h, read-out: ED50 (the source's name). A general note: The SRB assay estimates cell density from bound dye.
A further assay has as its system KB. As to the kind of experiment: Cytotoxicity against human KB cells after 72 hrs by sulforhodamine B assay. The assay is classed as functional. To be noted: read-out: ED50 (the source's name). The method in brief:
(§1)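 Cells went in triplicate into 4 concentrations (0.16–20 µg/ml) from DMSO stock, final DMSO 0.5% v/v, for 72 h at 37° in 5% CO2. Cells were fixed with cold 50% TCA and stained with 0.4% sulforhodamine B in 1% HOAc. Bound dye was dissolved in 10 mM Tris base and read at 515 nm. ED50 came from the averaged data as percent of DMSO controls. LNCaP and ZR-75-1 were kept in phenol red-free RPMI with hormone-free FBS plus 0.1 nM testosterone or estradiol, respectively.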

A short description of assay [1]: Cytotoxicity against human BC1 cells after 72 hrs by sulforhodamine B assay. To be noted: BC1, 72 h, read-out: ED50 (the source's name). Format: functional. Put shortly: as §1
The test system of another assay is HT-1080. As to the kind of experiment: Cytotoxicity against human HT1080 cells after 48 hrs by sulforhodamine B assay. The assay is classed as functional. To be noted: HT-1080, 48 h, read-out: ED50 (the source's name). Put shortly: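 HT-1080 was kept in MEME with 1% NAA and 10% heat-inactivated FBS. Cells were treated in triplicate at 4 concentrations (0.16–20 µg/ml), final DMSO 0.5%, for 48 h at 37° in 5% CO2. They were fixed with cold 50% TCA and stained with sulforhodamine B; OD was read at 515 nm. ED50 was taken against DMSO-only controls.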

Assay [2] can be described thus: Cytotoxicity against human KBV1 cells after 72 hrs by sulforhodamine B assay in absence of vinblastine. The assay is classed as functional. Particulars: KB-V1, 72 h, read-out: ED50 (the source's name).
A further assay concerns ZR-75-1. In words: Cytotoxicity against human ZR-75-1 cells after 72 hrs by sulforhodamine B assay. Format: functional. Particulars: ZR-75-1, 72 h, read-out: ED50 (the source's name). The method in brief: as §1
Another assay has as its system Lu1. As to the kind of experiment: Cytotoxicity against human Lu1 cells after 72 hrs by sulforhodamine B assay. The assay is classed as functional. Particulars: Lu1, 72 h, read-out: ED50 (the source's name). Put shortly:
as §1

The nature of assay [3]: Cytotoxicity against human U373 cells after 96 hrs by sulforhodamine B assay. Format: functional, U-373MG ATCC. Particulars: U373 MG, read-out: ED50 (the source's name). Put shortly:
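U373 cells were treated in triplicate at 4 concentrations (0.16–20 µg/ml), final DMSO 0.5%, for 96 h at 37° in 5% CO2. Cells were fixed with cold 50% TCA, stained with 0.4% sulforhodamine B in 1% HOAc, and the dye was solubilized in 10 mM Tris. OD was read at 515 nm and ED50 was taken from percent of DMSO control.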

In the next assay the test system is P388. As to the kind of experiment: Cytotoxicity against mouse P388 cells after 48 hrs by sulforhodamine B assay. Format: functional. Particulars: P388, 48 h, read-out: ED50 (the source's name). The method in brief: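 Murine P-388 was kept in Fisher's medium with 10% heat-inactivated FBS. Cells were exposed in triplicate to 4 concentrations (0.16–20 µg/ml), final DMSO 0.5%, for 48 h at 37° in 5% CO2. They were fixed with cold 20% TCA, stained with 0.4% sulforhodamine B, and read at 515 nm. ED50 was taken relative to DMSO controls.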

The nature of assay [4]: Cytotoxicity against human KBV1 cells after 72 hrs by sulforhodamine B assay in presence of vinblastine. The assay is classed as functional. Particulars: KB-V1, 72 h, read-out: ED50 (the source's name).
The subject of another assay is A-431. In words: Cytotoxicity against human A431 cells after 72 hrs by sulforhodamine B assay. Format: functional. Particulars: A-431, 72 h, read-out: ED50 (the source's name). Put shortly:
as §1

For the next assay, the system named is Col2. As to the kind of experiment: Cytotoxicity against human Col2 cells after 72 hrs by sulforhodamine B assay. Particulars: Col2, 72 h, read-out: ED50 (the source's name).
The next assay concerns LNCaP. In words: Cytotoxicity against human LNCAP cells after 72 hrs by sulforhodamine B assay. Format: functional. Particulars: read-out: ED50 (the source's name). Put shortly:
as §1

Molecules are shown by their SMILES. Converted amounts (≈) assume the structure as drawn.

Turning to `CC1=C(O)C(=O)C=C2C1=CC=C1[C@@]2(C)CC[C@@]2(C)[C@@H]3C[C@@](C)(O)C(=O)C[C@]3(C)CC[C@]12C`, the EC50 in the assay with MEL-2 (Homo sapiens) was found to be 1.5 µg/mL (≈ 3.44 µM); in the assay with KB it was 1.7 µg/mL (≈ 3.89 µM); in assay [1], 0.9 µg/mL (≈ 2.06 µM); in the assay on HT-1080, 2.1 µg/mL (≈ 4.81 µM); in assay [2], 3 µg/mL (≈ 6.87 µM); in the assay on ZR-75-1, 1 µg/mL (≈ 2.29 µM). In addition, the EC50 with Lu1 was 2.2 µg/mL (≈ 5.04 µM); in assay [3], 0.8 µg/mL (≈ 1.83 µM); in the assay on P388, 2 µg/mL (≈ 4.58 µM); in assay [4] it was 3.3 µg/mL; in the assay on A-431, 1.1 µg/mL (≈ 2.52 µM); in the assay on Col2 it was 5.8 µg/mL (≈ 13.3 µM). The EC50 in the assay with LNCaP turned out to be 1 µg/mL (≈ 2.29 µM).

Consider `COC(=O)[C@]1(C)CC[C@]2(C)CC[C@]3(C)[C@H]4CC[C@]5(COC(C)=O)[C@@H](C)C(=O)CC[C@H]5[C@]4(C)CC[C@@]3(C)[C@@H]2C1`, for which the EC50 with MEL-2 (Homo sapiens) is above 20 µg/mL; in the assay with KB it was 10.1 µg/mL (≈ 19.1 µM); in [1] it was above 20 µg/mL; in the assay on HT-1080 it was 10 µg/mL (≈ 18.9 µM); in assay [2], 9.8 µg/mL (≈ 18.5 µM); in the assay with ZR-75-1, 6.2 µg/mL (≈ 11.7 µM). The EC50 with Lu1 was 11.9 µg/mL (≈ 22.5 µM); in [3], above 20 µg/mL; in the assay with P388, above 5 µg/mL; in assay [4], 12 µg/mL; with A-431, 5.2 µg/mL (≈ 9.83 µM); in the assay with Col2, above 20 µg/mL. In addition, in the assay with LNCaP, the EC50 worked out at 11.8 µg/mL (≈ 22.3 µM).

As for `CC1=C(O)C(=O)C=C2C1=CC=C1[C@@]2(C)CC[C@@]2(C)[C@@H]3C[C@](C)(C(=O)O)CC[C@]3(C)CC[C@]12C` [CELASTROL], the EC50 in the assay on MEL-2 (Homo sapiens) amounted to 0.6 µg/mL (≈ 1.33 µM); in the assay on KB, 1.2 µg/mL (≈ 2.66 µM); in assay [1], 0.3 µg/mL (≈ 0.666 µM); with HT-1080 it was 0.5 µg/mL (≈ 1.11 µM); in assay [2], 2.4 µg/mL (≈ 5.33 µM); in the assay with ZR-75-1 it was 0.4 µg/mL (≈ 0.888 µM). The EC50 in the assay on Lu1 came to 1.3 µg/mL (≈ 2.88 µM); in assay [3], 0.4 µg/mL (≈ 0.888 µM); with P388 it was 3.5 µg/mL (≈ 7.77 µM); in assay [4] it was 1.7 µg/mL; with A-431, 0.6 µg/mL (≈ 1.33 µM); in the assay with Col2 it was 2.3 µg/mL (≈ 5.1 µM). Moreover, the EC50 with LNCaP is 0.3 µg/mL (≈ 0.666 µM).

For `COC(=O)[C@]1(C)CC[C@]2(C)CC[C@]3(C)[C@H]4CC[C@@]56CO[C@@](O)(CC[C@H]5[C@]4(C)CC[C@@]3(C)[C@@H]2C1)[C@@H]6C` [SALASPERMIC ACID METHYL ESTER], the EC50 (in the assay with MEL-2 (Homo sapiens); in the assay on KB; in assay [1]; in the assay with HT-1080; in [2]; with ZR-75-1) was above 20 µg/mL each time. The EC50 in the assay with Lu1 is above 20 µg/mL; in assay [3], above 20 µg/mL; with P388, above 5 µg/mL; in [4], above 20 µg/mL; in the assay with A-431 it was above 20 µg/mL; with Col2, above 20 µg/mL. Further, in the assay with LNCaP, the EC50 was above 20 µg/mL.

On to `C[C@@H]1[C@@]23CC[C@H]4[C@@](C)(CC[C@@]5(C)[C@@H]6C[C@](C)(C(=O)O)CC[C@]6(C)CC[C@]45C)[C@@H]2CC[C@@]1(O)OC3` [SALASPERMIC ACID], for which the EC50 (in the assay with MEL-2 (Homo sapiens); with KB; in [1]; in the assay with HT-1080; in assay [2]; with ZR-75-1) was above 20 µg/mL each time. For the same compound, the EC50 with Lu1 is above 20 µg/mL; in assay [3] it was above 20 µg/mL; in the assay on P388, above 5 µg/mL; in assay [4] it was above 20 µg/mL; with A-431, above 20 µg/mL; in the assay with Col2 it was above 20 µg/mL. The EC50 with LNCaP was above 20 µg/mL.

Take `CC1=C(O)C(=O)C=C2C1=CC=C1[C@@]2(C)CC[C@@]2(C)[C@@H]3C[C@@H](C)C(=O)C[C@]3(C)CC[C@]12C` [TINGENONE]: the EC50 in the assay with MEL-2 (Homo sapiens) stood at 0.2 µg/mL (≈ 0.476 µM); with KB, 0.9 µg/mL (≈ 2.14 µM); in assay [1], 0.3 µg/mL (≈ 0.713 µM); in the assay on HT-1080, 0.7 µg/mL (≈ 1.66 µM); in assay [2], 0.4 µg/mL (≈ 0.951 µM); with ZR-75-1, 0.2 µg/mL (≈ 0.476 µM). The EC50 in the assay with Lu1 was determined as 0.6 µg/mL (≈ 1.43 µM); in assay [3], 0.6 µg/mL (≈ 1.43 µM); in the assay on P388, 0.1 µg/mL (≈ 0.238 µM); in [4], 0.5 µg/mL; in the assay on A-431, 0.4 µg/mL (≈ 0.951 µM); in the assay on Col2 it was 0.2 µg/mL (≈ 0.476 µM). Further, in the assay on LNCaP, the EC50 turned out to be 0.7 µg/mL (≈ 1.66 µM).
